MLL AF4-AF9 inh: inhibitors of human MLL-AF4/AF9 interaction; AlphaScreen, biotin-AF4 peptide binding to FLAG-AF9; inhibition, % at 10 µM; 350,000 tested, 0.47% active; P42568;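 active means every replicate reaching a set inhibition limit, whatever the replicate mean, cut at about 25% in these data; inconclusive means mean inhibition reaches that limit but some replicates miss it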;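 further: 0% = plate neutral control median and 100% = total signal loss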
DENV2 CPE rescue: DENV2-induced cell death inhibition | DENV2-infected cells, cytopathic effect rescue, plate reader | CPE inhibition, % at 9.99 µM | 350,000 tested, 1.7% active; in the data active means CPE inhibition above about 20%, passing the limit was not always enough; inconclusive means no clear call, values can overlap the other calls; tested in BHK-21 cells;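 further: 0% = median of neutral control wells and 100% = median of positive control wells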
SIRT5 inh: blocks human SIRT5 desuccinylation of peptide; Q9NXA8; AID 652115; inhibition, % at 15 µM; 330,000 tested, 1.1% active; Purified SirT5, succinyl-peptide AMC, trypsin-coupled fluorescence; in the data active means inhibition above about 15%; inconclusive means no clear call, values can overlap the other calls
Target sequence (Q9NXA8 whole entry, looked up): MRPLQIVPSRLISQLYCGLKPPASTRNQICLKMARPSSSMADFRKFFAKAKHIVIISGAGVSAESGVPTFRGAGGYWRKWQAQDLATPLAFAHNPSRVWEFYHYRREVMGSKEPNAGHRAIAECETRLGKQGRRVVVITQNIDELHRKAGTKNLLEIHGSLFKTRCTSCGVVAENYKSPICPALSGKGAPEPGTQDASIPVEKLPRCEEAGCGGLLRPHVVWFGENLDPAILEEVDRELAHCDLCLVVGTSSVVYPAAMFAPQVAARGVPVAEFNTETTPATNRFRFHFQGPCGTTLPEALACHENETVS
CaV13 FRET inh: Disruptors of the CACNA1D IQ motif to Ca2+-dependent inactivation inhibitor domain association, primary screening, Förster resonance energy transfer in intact living …. HEK cells, CFP/YFP FRET ICDI-IQ, plate reader, 10 min; percent FRET-ratio fall versus neutral wells. inhibition, % at 12.3 µM. 340,000 tested, 0.098% active;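 active means mean replicate inhibition of at least 30% and at least 1% of replicates passing that level; inconclusive means only one of the two criteria is met; inactive means neither criterion is met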;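 further: 0% = median of the neutral control wells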
S100A4 MyoIIA: blocks human S100A4 binding to myosin IIA peptide | P26447 | S100A4/TAMRA-MyoIIA peptide fluorescence polarization | inhibition, % at 10.7 µM | 360,000 tested, 0.14% active;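 active means mean inhibition of at least 70% across replicates, with every replicate also reaching that level; inconclusive means mean inhibition reaches 70% but some replicates fall short; inactive means mean inhibition below 70%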
Target sequence (P26447 whole entry, looked up): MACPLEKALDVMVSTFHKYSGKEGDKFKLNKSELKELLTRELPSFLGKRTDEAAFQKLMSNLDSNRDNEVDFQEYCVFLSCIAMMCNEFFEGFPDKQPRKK
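incubation = readout 5 min after mixing, signal stable up to 60 min | system = S100A4 monomer protein | buffer or medium = HEPES pH 7.2 with CaCl2, KCl, NaCl, DTT, Triton | benchmarks = neutral control DMSO, positive control TFP | also added = fluorescent myosin IIA peptide, 5 nM | compound dosing = one concentration per compound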
* marks the source's active call; other numbers are inactive results; ? = inconclusive; · = not tested or not shown. This is a sample that favours compounds with a hit; in the whole collection about 2.7% have one here.

SMILES	MLL AF4-AF9 inh	DENV2 CPE rescue	SIRT5 inh	CaV13 FRET inh	S100A4 MyoIIA
CN(C)CC(=O)N1CC2(C1)[C@H](c1ccccc1)[C@@H](CO)N2S(C)(=O)=O	1	-12	0	·	-2
COc1ccc(S(=O)(=O)N2CCOC23CCN(S(=O)(=O)c2ccccc2)CC3)cc1	-7	-4	27*	-5	-7
C[C@@H]1CCCCO[C@@H](CN(C)C(=O)Nc2ccc3c(c2)OCO3)[C@@H](C)CN([C@H](C)CO)C(=O)c2cc(NC(=O)c3ccccc3)ccc2O1	-1	20*	-4	·	3
FC(F)(F)c1ccccc1CN1CCCc2nc(-c3ccccc3)ccc21	5	-2	·	-4	-14
COC(=O)[C@H]1[C@H](CO)[C@H]2Cn3c(ccc(C4=CCCCC4)c3=O)[C@H]2N1Cc1cccnc1	-1	26*	-14	·	-13
COc1ccc2c3c([nH]c2c1)[C@@H](CO)N(Cc1nccs1)CC31CN(Cc2cccnc2)C1	3	-6	-7	·	13
CCN(C[C@H]1[C@H](c2ccccc2)[C@H](CO)N1C(=O)COC)S(C)(=O)=O	-5	7	2	·	-7
C[C@H](CO)N1C[C@H](C)[C@H](CN(C)Cc2ccncc2)Oc2cc(Br)ccc2S1(=O)=O	-3	7	15*	·	-5
COc1ccccc1S(=O)(=O)N[C@H]1CC[C@H](CC(=O)N2CCN(C)CC2)O[C@@H]1CO	-4	-11	4	·	128*
NCC[C@H]1CC[C@@H](NC(=O)CCN2CCCCC2)[C@H](CO)O1	59*	2	-4	·	-7
C[C@H](CO)N1C[C@H](C)[C@@H](CN(C)Cc2ccc3c(c2)OCO3)Oc2ccc(N(C)C)cc2C1=O	-4	23*	1	·	6
CCCC(O)C#Cc1cnc2c(c1)C(=O)N([C@H](C)CO)C[C@H](C)[C@H](CN(C)S(C)(=O)=O)O2 (some centres not stated)	-2	0	7	·	-2
COc1ccc(C(C)=O)cc1Cn1c(C)c(C(=O)NCCC#N)sc1=O	-2	71*	·	-8	5
CO[C@H]1CN(C)C(=O)c2cc(NC(=O)c3ccc4c(c3)OCO4)ccc2OC[C@H](C)N(CCC(F)(F)F)C[C@@H]1C	3	23*	2	·	-2
C[C@H]1CN([C@@H](C)CO)C(=O)Cc2cc(NC(=O)Nc3ccc4c(c3)OCO4)ccc2O[C@H]1CN(C)S(=O)(=O)c1ccc(Cl)cc1	8	-8	0	·	1
O=C1Nc2ccccc2C(=O)N2C[C@@H](O)C[C@H]12	49*	-3	-4	-12	-1
CC(=O)Nc1cc(-c2ccc(N3CCN(C)CC3)cc2)cn2c(-c3ccc(F)c(Cl)c3)cnc12	27*	-3	-3	-8	-7
CN(C)CC#Cc1ccc([C@H]2[C@@H](CO)N3CCCCN(C(=O)NC4CCCC4)C[C@@H]23)cc1	1	13	0	·	20
C=C(c1cn(C(C)=O)c2ccccc12)c1cn(C(C)=O)c2ccccc12	0	13	·	-5	-4
C[C@H]1CCCCO[C@H](CN(C)C(=O)NC2CCCCC2)[C@@H](C)CN([C@@H](C)CO)C(=O)c2cc(NC(=O)Nc3ccc(F)cc3)ccc2O1	1	32*	·	·	7
CC(=O)Nc1ccc(C=NNc2ccc([N+](=O)[O-])cc2S(=O)(=O)Nc2ccccc2C(=O)O)cc1	2	1	26*	-5	-2
CC(C)NC(=O)Nc1ccc2c(c1)CC(=O)N([C@H](C)CO)C[C@@H](C)[C@@H](CN(C)Cc1ccc(C(=O)O)cc1)O2	-10	68*	-4	·	-12
CCCn1c(=S)[nH]c2cc(C(=O)NCc3ccccc3OC)ccc2c1=O	1	2	·	-10	-2
CN(Cc1nccs1)C(=O)c1ccc(OC2CCN(Cc3ccccn3)CC2)cc1	1	42*	-4	-4	0
CCOC(=O)N1CCC(N2C(=O)c3cc(C(=O)NC4CCCCC4)ccc3C2O)CC1 (configuration not stated)	-7	-11	·	38*	-2
SMILES	MLL AF4-AF9 inh	DENV2 CPE rescue	SIRT5 inh	CaV13 FRET inh	S100A4 MyoIIA
O=C(Nc1ccc([N+](=O)[O-])cc1)c1ccccc1F	-3	1	1	17	6
O=C(C[C@H]1CC[C@H]2[C@@H](COC[C@H](O)CN2Cc2ccccc2F)O1)N1CCc2ccccc2C1	1	28*	-9	·	-1
CC(C)(C)S(=O)N1Cc2cc(C(=O)NCc3ccc4c(c3)OCO4)nc(-c3cccc(C#CCC4CCCC4)c3)c2[C@H]1CCO (some centres not stated)	-2	7	-3	·	-18
O=C(C[C@H]1C[C@@H]2c3cc(NC(=O)Nc4ccc(C(F)(F)F)cc4)ccc3O[C@@H]2[C@@H](CO)O1)NCc1ccc2c(c1)OCO2	4	-3	25*	·	-4
CCOC(=O)[C@H]1[C@H]2COc3ccc(Br)cc3[C@@H]2N2C(=O)CN(Cc3ccc(Cl)cc3)C(=O)[C@@]12C	2	3	4	-11	-9
Cc1cnc(CNC(=O)CC2C(=O)NCCN2Cc2ccccc2C(F)(F)F)cn1 (configuration not stated)	-2	-3	0	-3	0
COc1cc(C(=O)OCC(=O)NC2CCCC2)cc(NC(=O)c2ccco2)c1OC	·	·	·	-5	·
O=S(=O)(NCC[C@@H]1CC[C@H](NS(=O)(=O)c2cccc(F)c2)[C@H](CO)O1)c1cccc(F)c1	-2	?	-13	·	21
C#CCOCCOCCOCCNc1nc(N2CCN(C(=O)[C@H](CO)n3cc([C@@H](N)C(C)C)nn3)CC2)nc(N2CCN(C(=O)[C@H](CCC(=O)O)n3cc([C@@H](N)CCCCN)nn3)CC2)n1	3	16	0	-5	-9
COc1ccccc1S(=O)(=O)Nc1ccc2c(c1)C(=O)N(C)C[C@@H](OC)[C@@H](C)CN[C@H](C)CO2	-2	4	2	·	6
CCCNC(=O)N1CC2(C1)CN(C(=O)c1ccncc1)[C@@H](CO)c1[nH]c3cc(OC)ccc3c12	-1	-13	-3	·	-8
CCc1nc(SCC(=O)c2ccc3c(c2)OCCO3)c2ccccc2n1	·	·	·	-5	·
CCC(=O)c1ccc(OCC(=O)Nc2ccc3c(c2)OCCO3)cc1	-11	2	-4	-3	-1
C[C@H]1CN([C@@H](C)CO)S(=O)(=O)c2ccc(C#CCN(C)C)cc2O[C@H]1CN(C)C(=O)C1CCC1	-2	29*	-1	·	-1
C[C@@H]1CN([C@H](C)CO)C(=O)Cc2cc(NS(C)(=O)=O)ccc2O[C@H]1CN(C)C(=O)Nc1ccc2c(c1)OCO2	-5	-10	2	·	-5
